Source: ChEMBL document CHEMBL1240517, “Bisbibenzyl derivatives sensitize vincristine-resistant KB/VCR cells to chemotherapeutic agents by retarding P-gp activity” (Bioorg Med Chem, 2010)
pIC50: −log10 of the molar value. Where “and” joins values, the source holds several entries; their conditions need not be identical. Equal entries are not always repeated. Calls of active or inactive are those of the source. No cut-off for these calls is given here.

Tests used:
KB/VCR [1] = test: Reversal of P-glycoprotein-mediated vincristine-resistance in human KB/VCR cells expressing Pgp assessed as ratio of vincristine IC50 to vincristine IC50 in presence of compound at 16 uM after 48 hrs by MTT assay; format: cell-based
Method in brief: (§1)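 Cells were exposed for 48 h to VCR or ADR alone, or to VCR or ADR combined with a fixed concentration of modulator. Verapamil (16 µM) served as the reference agent. […] RF = IC50 of drug alone / IC50 with modulator. Means ± SD of three experiments.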

KB [2] = test: Potentiation of vincristine-induced cytotoxicity against human KB cells at 16 uM after 48 hrs by MTT assay; format: functional; method in brief: as §1
KB [3] = test: Potentiation of adriamycin-induced cytotoxicity against human KB cells at 16 uM after 48 hrs by MTT assay; format: functional; method in brief: as §1
KB/VCR [4] = test: Reversal of P-glycoprotein-mediated vincristine-resistance in human KB/VCR cells expressing Pgp assessed as ratio of adriamycin IC50 to adriamycin IC50 in presence of compound at 16 uM after 48 hrs by MTT assay; format: cell-based; method in brief: as §1
KB/VCR (human) = settings: 4 to 16 uM
[5] = Cytotoxicity against human KB/VCR cells expressing Pgp after 48 hrs by MTT assay; format: functional, cell-based
Method in brief: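 KB/VCR cells were kept in 200 ng/mL VCR and moved to drug-free medium for at least one week before use. Cells were exposed to graded compound concentrations for 48 h, with DMSO-treated cells as controls. Viability was read by MTT. IC50 values are means of three experiments.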

KB [6] = test: Cytotoxicity against human KB cells after 48 hrs by MTT assay; format: functional, cell-based
KB/VCR [7] = test: Reversal of P-glycoprotein-mediated vincristine-resistance in human KB/VCR cells expressing Pgp assessed as ratio of vincristine IC50 to vincristine IC50 in presence of compound at 4 uM after 48 hrs by MTT assay; format: cell-based
Method in brief: (§2)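 Cells were exposed for 48 h to VCR or ADR alone, or to VCR or ADR combined with a fixed concentration of modulator. RF = IC50 of drug alone / IC50 with modulator. Means ± SD of three experiments.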

KB/VCR [8] = test: Reversal of P-glycoprotein-mediated vincristine-resistance in human KB/VCR cells expressing Pgp assessed as ratio of vincristine IC50 to vincristine IC50 in presence of compound at 8 uM after 48 hrs by MTT assay; format: cell-based; method in brief: as §2
KB/VCR [9] = test: Induction of apoptosis in human KB/VCR cells expressing Pgp assessed as down-regulation of Bcl-2 expression at 16 uM after 48 hrs by Western blotting; format: functional, cell-based
Method in brief: (§3)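 KB/VCR cells were treated for 48 h with modulator (16 µM), VCR (0.2 µM), or both. Cells were lysed in RIPA buffer containing protease and phosphatase inhibitors. Protein was separated by SDS–PAGE and transferred to PVDF. Membranes were blocked in 5% milk/TBST and probed overnight with anti-Bcl-2 or anti-Bax, then an HRP secondary. GAPDH served as loading control, with ECL detection.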

KB [10] = test: Potentiation of vincristine-induced cytotoxicity against human KB cells at 4 uM after 48 hrs by MTT assay; format: functional; method in brief: as §1
KB [11] = test: Potentiation of vincristine-induced cytotoxicity against human KB cells at 8 uM after 48 hrs by MTT assay; format: functional; method in brief: as §1
KB [12] = test: Potentiation of adriamycin-induced cytotoxicity against human KB cells at 4 uM after 48 hrs by MTT assay; format: functional; method in brief: as §1
KB [13] = test: Potentiation of adriamycin-induced cytotoxicity against human KB cells at 8 uM after 48 hrs by MTT assay; format: functional; method in brief: as §1
KB/VCR [14] = test: Reversal of P-glycoprotein-mediated vincristine-resistance in human KB/VCR cells expressing Pgp assessed as ratio of adriamycin IC50 to adriamycin IC50 in presence of compound at 4 uM after 48 hrs by MTT assay; format: cell-based; method in brief: as §1
KB/VCR [15] = test: Reversal of P-glycoprotein-mediated vincristine-resistance in human KB/VCR cells expressing Pgp assessed as ratio of adriamycin IC50 to adriamycin IC50 in presence of compound at 8 uM after 48 hrs by MTT assay; format: cell-based; method in brief: as §1
KB/VCR [16] = test: Reversal of P-gp-mediated multidrug-resistance in human KB/VCR cells assessed as increase in intracellular rhodamine-123 accumulation after 1 hr by flow cytometry relative to control; format: cell-based
Method in brief: (§4)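 Cells were pretreated with modulator at 4, 8 or 16 µM, or DMSO, for 1 h. Rh123 (5 µM) was then added for a further 1 h at 37 °C in the dark. Cells were washed and resuspended in ice-cold PBS. Rh123 fluorescence was read by flow cytometry using 488 nm excitation and a 530 nm band-pass filter. Means ± SD of three independent experiments, compared with DMSO-treated cells.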

KB [17] = test: Induction of rhodamine-123 accumulation in human KB cells at […] after 1 hr by flow cytometry; format: functional, cell-based; method in brief: as §4
KB/VCR [18] = test: Inhibition of P-gp-mediated rhodamine-123 efflux in human KB/VCR cells at 6 uM after 1 hr by flow cytometry; format: cell-based
Method in brief: (§5)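 For efflux, cells were loaded with 5 µM Rh123 together with modulator or verapamil for 60 min at 37 °C. Cells were washed three times in Rh123-free medium and collected at 15, 30, 45, 60, 90 and 120 min after wash-out. They were resuspended in ice-cold PBS, and remaining Rh123 fluorescence was measured by flow cytometry.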

KB/VCR [19] = test: Inhibition of P-gp-mediated rhodamine-123 efflux in human KB/VCR cells at 6 uM after 2 hrs by flow cytometry; format: cell-based; method in brief: as §5
KB/VCR [20] = test: Induction of apoptosis in human KB/VCR cells expressing Pgp assessed as morphological changes using DAPI staining at 16 uM after 48 hrs by fluorescence microscopic analysis; format: functional, cell-based
Method in brief: (§6)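 KB/VCR cells were treated for 48 h with modulator (16 µM), VCR (0.2 µM), or both. Cells were fixed in 4% paraformaldehyde for 10 min, permeabilized with 0.1% Triton X-100, and stained with DAPI (1:2000) for 10 min. Condensed or fragmented nuclei were scored by fluorescence microscopy.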

KB/VCR [21] = test: Induction of apoptosis in human KB/VCR cells expressing Pgp assessed as up-regulation of Bax expression at 16 uM after 48 hrs by Western blotting; format: functional, cell-based; method in brief: as §3
KB/VCR [22] = test: Reversal of P-glycoprotein-mediated vincristine-resistance in human KB/VCR cells expressing Pgp assessed as ratio of vincristine IC50 to vincristine IC50 in presence of compound at 4 uM after 48 hrs by MTT assay
KB/VCR [23] = test: Reversal of P-gp-mediated multidrug-resistance in human KB/VCR cells assessed as increase in intracellular adriamycin accumulation at 4 uM after 1 hr by flow cytometry relative to control; format: cell-based
Method in brief: (§7)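 Cells were incubated with ADR at 3 µg/mL, alone or with modulator at 4, 8 or 16 µM, for 1 h at 37 °C. The reaction was stopped in an ice-water bath, and cells were washed twice with ice-cold PBS. Intracellular ADR fluorescence was measured by flow cytometry as mean intensity and expressed relative to DMSO-treated control cells.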

KB/VCR [24] = test: Reversal of P-gp-mediated multidrug-resistance in human KB/VCR cells assessed as increase in intracellular adriamycin accumulation at 8 uM after 1 hr by flow cytometry relative to control; format: cell-based; method in brief: as §7
KB/VCR [25] = test: Reversal of P-gp-mediated multidrug-resistance in human KB/VCR cells assessed as increase in intracellular adriamycin accumulation at 16 uM after 1 hr by flow cytometry relative to control; format: cell-based; method in brief: as §7
KB [26] = test: Induction of adriamycin accumulation in human KB cells at […] after 1 hr by flow cytometry; format: functional, cell-based; method in brief: as §7
KB/VCR [27] = test: Induction of apoptosis in human KB/VCR cells expressing Pgp assessed as morphological changes using DAPI staining at 0.2 uM after 48 hrs by fluorescence microscopic analysis; format: functional, cell-based; method in brief: as §6
KB/VCR [28] = test: Induction of apoptosis in human KB/VCR cells expressing Pgp assessed as down-regulation of Bcl-2 expression at 0.2 uM after 48 hrs by Western blotting; format: functional, cell-based; method in brief: as §3
KB/VCR [29] = test: Induction of apoptosis in human KB/VCR cells expressing Pgp assessed as up-regulation of Bax expression at 0.2 uM after 48 hrs by Western blotting; format: functional, cell-based; method in brief: as §3

Compound | fold change (FC) (KB/VCR [1]) | fold change (FC) (KB [2]) | fold change (FC) (KB [3]) | fold change (FC) (KB/VCR [4]) | pIC50 ([5]; Homo sapiens, KB/VCR, 48 h) | pIC50 (KB [6]) | fold change (FC) (KB/VCR [7]) | fold change (FC) (KB/VCR [8]) | IC50 ([5]; Homo sapiens, KB/VCR, 48 h) [µg/mL] | IC50 (KB [6]) [µg/mL] | further results
COc1ccc(CCN(C)CCCC(C#N)(c2ccc(OC)c(OC)c2)C(C)C)cc1OC (stereo unspecified) | 8.85 | 1.29 | 1.06 | 5.32 | – | – | – | – | – | – | inhibition (KB/VCR (human)): inactive
Oc1ccc2cc1Oc1ccc(cc1)/C=C/c1cccc(O)c1Oc1cccc(c1)CC2 [DEHYDROMARCHANTIN C] | 5.95 | – | – | – | 4.06 | 4.08 | 2.16 | 3.51 | – | – | –
COc1ccc2cc1Oc1ccc(cc1)CCc1cccc(OC)c1Oc1cccc(c1)CC2 [DIMETHYL ETHER MARCHANTIAN C] | 7.53 | 1.54 | 0.91 | 6.06 | 4.02 | 4.02 | 4.78 | 2.57 and 6.76 | – | – | Activity (KB/VCR [9]): inactive; fold change (FC) (KB [10]): 1.17; fold change (FC) (KB [11]): 1.33; fold change (FC) (KB [12]): 1.02; fold change (FC) (KB [13]): 1.15; fold change (FC) (KB/VCR [14]): 3.96; fold change (FC) (KB/VCR [15]): 4.2; Activity (KB/VCR [16]): Dose-dependent effect; Activity (KB [17]): inactive; inhibition (KB/VCR [18]): Active; inhibition (KB/VCR [19]): inactive; Activity (KB/VCR [20]): inactive; Activity (KB/VCR [21]): inactive
COc1ccc2cc1Oc1ccc(cc1)/C=C/c1cccc(OC)c1Oc1cccc(c1)CC2 [DIMETHYLETHER DEHYDROMARCHANTIN C] | 3.1 | – | – | – | – | 4.03 | – | – | – | – | fold change (FC) (KB/VCR [22]): 2.47
COc1cccc2c1C(=O)c1c(O)c3c(c(O)c1C2=O)C[C@@](O)(C(=O)CO)C[C@@H]3O[C@H]1C[C@H](N)[C@H](O)[C@H](C)O1.Cl [DOXORUBICIN HYDROCHLORIDE] | – | – | – | – | – | – | – | – | 49.7 | 1.66 | fold change (FC) (KB/VCR [23]): 2.1; fold change (FC) (KB/VCR [24]): 2.8; fold change (FC) (KB/VCR [25]): 5.7; Activity (KB [26]): inactive
CC[C@]1(O)C[C@H]2CN(CCc3c([nH]c4ccccc34)[C@@](C(=O)OC)(c3cc4c(cc3OC)N(C=O)[C@H]3[C@@](O)(C(=O)OC)[C@H](OC(C)=O)[C@]5(CC)C=CCN6CC[C@]43[C@@H]65)C2)C1 [VINCRISTINE] | – | – | – | – | 5.83 | 8.22 | – | – | – | – | pIC50 ([5]; kb/vcr): 5.83; Activity (KB/VCR [27]): inactive; Activity (KB/VCR [28]): inactive; Activity (KB/VCR [29]): inactive
